In ChEMBL document CHEMBL1155498, “Glycine amides as PPARalpha agonists” (Bioorg Med Chem Lett, 2010):
Values after ≈ are worked out from the molar mass of the structure shown.

Columns and labels:
[1] = target: T1, Peroxisome proliferator-activated receptor alpha (Homo sapiens, UniProt Q07869); assay: Agonist activity at Gal4-fused human PPARalpha; assay type: functional
T1 sequence (Q07869 whole entry): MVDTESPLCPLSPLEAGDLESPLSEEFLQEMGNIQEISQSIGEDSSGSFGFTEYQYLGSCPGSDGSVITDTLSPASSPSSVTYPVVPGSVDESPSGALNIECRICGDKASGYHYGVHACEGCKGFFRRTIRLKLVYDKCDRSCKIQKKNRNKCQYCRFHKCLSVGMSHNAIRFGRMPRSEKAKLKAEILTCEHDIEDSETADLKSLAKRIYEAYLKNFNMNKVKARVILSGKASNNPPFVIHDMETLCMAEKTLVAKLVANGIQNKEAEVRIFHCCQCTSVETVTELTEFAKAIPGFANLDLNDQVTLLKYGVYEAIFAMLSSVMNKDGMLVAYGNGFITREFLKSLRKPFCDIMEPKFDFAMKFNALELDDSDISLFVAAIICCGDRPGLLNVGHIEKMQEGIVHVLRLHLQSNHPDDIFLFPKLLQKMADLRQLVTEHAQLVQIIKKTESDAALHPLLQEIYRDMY

[2] = Tmax in NMRI mouse at 10 mg/kg, po; assay type: ADME, organism-based; parameters: dose 10 mg/kg, route oral; settings: in vivo
Outline: (§1)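 Male NMRI mice (n = 3) dosed orally at 10 mg/kg as a suspension in 20% PEG 400 (5 ml/kg). Plasma sampled at 7 time points up to 6 h. Concentrations dose-normalised to 1 mg/kg. Bioavailability taken against an iv arm (3 mg/kg, 20% PEG400, n = 3).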

[3] = Clearance in NMRI mouse at 3 mg/kg, iv; assay type: ADME, organism-based; parameters: dose 3 mg/kg, route intravenous; settings: in vivo
Outline: (§2)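 Male NMRI mice (n = 3) given 3 mg/kg iv in 20% PEG400. Plasma concentration–time profile followed over about 6 h. Concentrations dose-normalised to 1 mg/kg.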

Mus musculus [4] = assay: Reduction in triglyceride level in human ApoA1 transgenic mouse at 0.6 mg/kg, po for 7 days relative to control; assay type: functional; parameters: scale not given: the % may be the effect or the level left
Outline: (§3)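 Male transgenic hAPO-A1 C57BL/6 mice, n = 10 per dose. Dosed orally once daily for 7 d at 0.6, 2 or 6 mg/kg in Solutol HS15 + ethanol + 0.9% brine (1+1+8), 10 ml/kg. Serum triglycerides and total cholesterol measured photometrically against vehicle control. Total cholesterol serves as a surrogate for HDL.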

[5] = Aqueous solubility of the compound; assay type: physicochemical
Mus musculus [6] = assay: Increase in total cholesterol level in human ApoA1 transgenic mouse at 0.6 mg/kg, po for 7 days (RVb = 29 %); assay type: functional; outline: as §3
Albumin = Albumin (Homo sapiens, UniProt P02768); assay: Binding affinity to human serum albumin; assay type: ADME; settings: isolated protein
Sequence of Albumin (P02768 whole entry): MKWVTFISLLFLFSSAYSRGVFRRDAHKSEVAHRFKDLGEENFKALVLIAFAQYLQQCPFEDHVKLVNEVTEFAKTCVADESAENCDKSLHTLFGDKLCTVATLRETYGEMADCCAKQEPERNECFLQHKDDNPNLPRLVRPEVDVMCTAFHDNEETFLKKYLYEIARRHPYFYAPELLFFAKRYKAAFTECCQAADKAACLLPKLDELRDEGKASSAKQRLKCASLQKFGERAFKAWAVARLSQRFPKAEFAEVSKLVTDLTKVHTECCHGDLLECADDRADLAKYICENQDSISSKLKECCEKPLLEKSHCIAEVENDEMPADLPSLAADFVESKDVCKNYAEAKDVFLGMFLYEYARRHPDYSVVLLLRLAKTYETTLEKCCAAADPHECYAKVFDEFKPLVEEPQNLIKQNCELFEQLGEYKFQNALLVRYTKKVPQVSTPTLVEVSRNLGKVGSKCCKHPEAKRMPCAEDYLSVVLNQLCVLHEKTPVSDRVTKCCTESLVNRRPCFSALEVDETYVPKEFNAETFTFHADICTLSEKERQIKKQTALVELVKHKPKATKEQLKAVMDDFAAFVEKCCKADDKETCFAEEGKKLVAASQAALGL

[7] = AUC in NMRI mouse at 10 mg/kg, po; assay type: ADME, organism-based; parameters: dose 10 mg/kg, route oral; settings: plasma; outline: as §1
Mus musculus [8] = assay: Increase in total cholesterol level in human ApoA1 transgenic mouse at 6 mg/kg, po for 7 days (RVb = 29 %); assay type: functional; outline: as §3
[9] = target: T2, Peroxisome proliferator-activated receptor gamma (Homo sapiens, UniProt P37231); assay: Agonist activity at Gal4-fused human PPARgamma
T2 sequence (P37231 whole entry): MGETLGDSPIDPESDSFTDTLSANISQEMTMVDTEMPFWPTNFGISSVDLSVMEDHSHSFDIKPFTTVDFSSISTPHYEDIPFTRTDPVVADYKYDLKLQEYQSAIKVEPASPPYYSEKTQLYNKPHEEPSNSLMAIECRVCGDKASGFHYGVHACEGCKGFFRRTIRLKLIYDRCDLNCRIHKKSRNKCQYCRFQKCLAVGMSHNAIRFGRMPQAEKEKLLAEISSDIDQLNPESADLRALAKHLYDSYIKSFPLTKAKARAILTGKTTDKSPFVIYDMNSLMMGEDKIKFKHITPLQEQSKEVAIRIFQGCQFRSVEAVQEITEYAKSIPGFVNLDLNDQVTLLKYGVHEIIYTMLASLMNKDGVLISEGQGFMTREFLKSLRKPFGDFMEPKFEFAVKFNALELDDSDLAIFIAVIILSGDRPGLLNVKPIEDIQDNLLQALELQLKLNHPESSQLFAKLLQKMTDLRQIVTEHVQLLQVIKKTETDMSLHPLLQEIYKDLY

[10] = target: T3, Peroxisome proliferator-activated receptor gamma (Mus musculus, UniProt P37238); assay: Agonist activity at Gal4-fused mouse PPARgamma; assay type: functional
T3 sequence (P37238 whole entry): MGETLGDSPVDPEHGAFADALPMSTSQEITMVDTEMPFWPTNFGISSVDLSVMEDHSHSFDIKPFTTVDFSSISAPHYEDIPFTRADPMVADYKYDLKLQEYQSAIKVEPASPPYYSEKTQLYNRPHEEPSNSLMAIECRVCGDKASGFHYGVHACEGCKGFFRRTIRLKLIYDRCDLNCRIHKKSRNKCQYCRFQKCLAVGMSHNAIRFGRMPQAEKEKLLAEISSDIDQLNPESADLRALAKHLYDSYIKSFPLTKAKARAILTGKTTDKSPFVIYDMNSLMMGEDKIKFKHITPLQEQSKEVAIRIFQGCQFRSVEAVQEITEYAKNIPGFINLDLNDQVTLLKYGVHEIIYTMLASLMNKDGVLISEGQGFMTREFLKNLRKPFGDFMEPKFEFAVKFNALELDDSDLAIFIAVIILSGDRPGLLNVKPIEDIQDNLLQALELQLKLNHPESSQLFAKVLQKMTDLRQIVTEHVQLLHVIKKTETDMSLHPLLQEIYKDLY

[11] = target: T4, Peroxisome proliferator-activated receptor alpha (Mus musculus, UniProt P23204); assay: Agonist activity at Gal4-fused mouse PPARalpha; assay type: functional
T4 sequence (P23204 whole entry): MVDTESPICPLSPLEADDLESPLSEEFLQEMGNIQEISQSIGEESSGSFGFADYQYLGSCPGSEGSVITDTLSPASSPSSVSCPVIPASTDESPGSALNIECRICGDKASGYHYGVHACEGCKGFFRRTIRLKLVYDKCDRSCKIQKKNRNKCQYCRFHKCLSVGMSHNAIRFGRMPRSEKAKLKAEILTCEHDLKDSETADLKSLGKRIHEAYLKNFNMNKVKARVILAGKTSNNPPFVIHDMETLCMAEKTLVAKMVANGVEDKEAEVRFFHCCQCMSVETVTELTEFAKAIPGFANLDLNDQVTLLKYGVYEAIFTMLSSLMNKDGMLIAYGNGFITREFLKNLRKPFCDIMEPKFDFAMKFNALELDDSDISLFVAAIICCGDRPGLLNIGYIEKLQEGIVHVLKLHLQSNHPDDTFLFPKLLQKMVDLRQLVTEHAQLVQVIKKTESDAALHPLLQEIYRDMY

[12] = target: T5, Peroxisome proliferator-activated receptor delta (Mus musculus, UniProt P35396); assay: Agonist activity at Gal4-fused mouse PPARdelta; assay type: functional
T5 sequence (P35396 whole entry): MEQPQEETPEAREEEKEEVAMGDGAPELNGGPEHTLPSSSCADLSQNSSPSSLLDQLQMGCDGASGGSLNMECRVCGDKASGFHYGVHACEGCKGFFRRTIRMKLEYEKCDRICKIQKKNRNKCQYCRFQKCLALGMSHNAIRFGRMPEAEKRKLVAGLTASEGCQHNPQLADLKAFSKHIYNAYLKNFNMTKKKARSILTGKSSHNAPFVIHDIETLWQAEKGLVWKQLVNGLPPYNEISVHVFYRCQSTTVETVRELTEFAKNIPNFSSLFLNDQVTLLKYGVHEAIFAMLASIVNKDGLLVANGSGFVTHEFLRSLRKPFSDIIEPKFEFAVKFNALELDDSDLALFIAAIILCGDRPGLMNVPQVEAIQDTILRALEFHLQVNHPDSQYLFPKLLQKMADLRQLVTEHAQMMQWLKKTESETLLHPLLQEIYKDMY

[13] = Oral bioavailability in NMRI mouse at 10 mg/kg; assay type: ADME, organism-based; settings: in vivo; outline: as §1
Mus musculus [14] = assay: Reduction in triglyceride level in human ApoA1 transgenic mouse at 2 mg/kg, po for 7 days relative to control; assay type: functional; parameters: scale not given: the % may be the effect or the level left; outline: as §3
[15] = Half life in NMRI mouse at 3 mg/kg, iv; assay type: ADME, organism-based; parameters: dose 3 mg/kg, route intravenous; settings: in vivo; outline: as §2
[16] = target: T6, Peroxisome proliferator-activated receptor delta (Homo sapiens, UniProt Q03181); assay: Agonist activity at Gal4-fused human PPARdelta; assay type: functional
T6 sequence (Q03181 whole entry): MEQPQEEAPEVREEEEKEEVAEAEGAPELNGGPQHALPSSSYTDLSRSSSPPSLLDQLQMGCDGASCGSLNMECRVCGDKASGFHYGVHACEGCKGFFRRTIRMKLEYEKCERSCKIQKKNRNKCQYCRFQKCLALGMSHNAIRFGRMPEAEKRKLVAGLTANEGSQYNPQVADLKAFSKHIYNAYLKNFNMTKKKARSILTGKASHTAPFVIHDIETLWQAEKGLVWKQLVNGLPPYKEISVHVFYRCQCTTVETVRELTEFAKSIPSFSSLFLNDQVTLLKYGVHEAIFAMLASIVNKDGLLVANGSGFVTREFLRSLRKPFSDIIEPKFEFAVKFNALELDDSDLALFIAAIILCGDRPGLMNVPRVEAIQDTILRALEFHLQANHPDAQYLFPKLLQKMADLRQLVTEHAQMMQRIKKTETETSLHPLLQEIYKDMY

Mus musculus [17] = assay: Increase in total cholesterol level in human ApoA1 transgenic mouse at 2 mg/kg, po for 7 days (RVb = 29 %); assay type: functional; outline: as §3

CCCCCCCN(CC(=O)Nc1ccc(C)cc1C)Cc1ccc(OC(C)(C)C(=O)O)cc1
EC50 [1]: > 25 µM

COc1ccc(CN(CC(=O)Nc2ccc(C)cc2C)Cc2ccc(OC(C)(C)C(=O)O)cc2)cc1
EC50 [1]: 0.9 µM

CC(C)(Oc1ccc(CN(CC(=O)NCc2ccccc2Cl)Cc2ccco2)cc1)C(=O)O
EC50 [1]: 7 µM

Cc1ccccc1NC(=O)CN(Cc1ccc(OC(C)(C)C(=O)O)cc1)Cc1ccco1
EC50 [1]: 2 µM

Cc1ccc(C)c(NC(=O)CN(Cc2ccc(OC(C)(C)C(=O)O)cc2)Cc2ccco2)c1
EC50 [1]: 0.6 µM

COc1ccc(OC)c(NC(=O)CN(Cc2ccc(OC(C)(C)C(=O)O)cc2)Cc2ccco2)c1
EC50 [1]: 0.3 µM

COc1cccc(NC(=O)CN(Cc2ccc(OC(C)(C)C(=O)O)cc2)Cc2ccco2)c1
EC50 [1]: 3 µM

CC(C)(Oc1ccc(CN(CC(=O)Nc2ccc(F)cc2F)Cc2ccco2)cc1)C(=O)O
EC50 [1]: 1.5 µM

CC(C)(Oc1ccc(CN(CC(=O)Nc2ccccn2)Cc2ccco2)cc1)C(=O)O
EC50 [1]: > 25 µM

CC(C)(Oc1ccc(CN(CC(=O)NCc2ccccc2)Cc2ccco2)cc1)C(=O)O
EC50 [1]: 13 µM

Cc1ccc(NC(=O)CN(Cc2ccc(OC(C)(C)C(=O)O)cc2)Cc2cccs2)c(C)c1
EC50 [1]: 0.7 µM

Cc1ccc(NC(=O)CN(Cc2ccc(OC(C)(C)C(=O)O)cc2)Cc2ccco2)c(C)c1
Tmax [2]: 0.5 h | clearance [3]: 89.2 mL/min/kg | Activity (Mus musculus [4]): -3% | solubility [5]: 500 µg/mL (≈ 1110 µM) | Activity (Mus musculus [6]): 58% | Activity (Albumin): 10 µM | AUC [7]: 370 ng·h/mL | Activity (Mus musculus [8]): 91% | EC50 [1]: 0.02 µM | EC50 [9]: 0.8 µM | EC50 [10]: 0.3 µM | EC50 [11]: 0.02 µM | EC50 [12]: 2 µM | bioavailability [13]: 20% | Activity (Mus musculus [14]): -20% | half-life [15]: 2 h | EC50 [16]: 6 µM | Activity (Mus musculus [17]): 74%

Cc1ccc(NC(=O)CN(Cc2ccccc2)Cc2ccc(OC(C)(C)C(=O)O)cc2)c(C)c1
EC50 [1]: 1 µM

CCCN(CC(=O)Nc1ccc(C)cc1C)Cc1ccc(OC(C)(C)C(=O)O)cc1
EC50 [1]: 1 µM

CCCCN(CC(=O)Nc1ccc(C)cc1C)Cc1ccc(OC(C)(C)C(=O)O)cc1
EC50 [1]: 10 µM

CCCCCCCN(CCc1ccc(SC(C)(C)C(=O)O)cc1)C(=O)Nc1ccc(F)cc1F [GSK-9578]
solubility [5]: 100 µg/mL (≈ 203 µM) | Activity (Albumin): 1.3 µM | EC50 [10]: 2.5 µM | EC50 [11]: 0.01 µM | EC50 [12]: 2 µM | EC50 [16]: 2 µM
